Reference: ChEMBL document CHEMBL1122061, “Use of a potential rabbit model for structure--behavioral activity studies of cannabinoids” (1982)

Experiments:
Assay type in all cases: functional
Oryctolagus cuniculus [1] = assay: Number of rabbits convulsed at 0.5 mg/kg, iv out of 1 rabbit tested
Summary of the method: (§1)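 Adult tetrahydrocannabinol-seizure susceptible (THC-SS) rabbits, 2–4 kg, dosed intravenously with cannabinoid in 10% polysorbate 80/90% physiological saline. Presence or absence of behavioral convulsion was recorded within 20 min. Animals were reused for several compounds or doses, with at least 7 days between trials and treatments given in random order. Every rabbit also received 0.05 mg/kg Δ9-THC at least once. Aim was four rabbits per dose.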

Oryctolagus cuniculus [2] = assay: Number of rabbits convulsed at 1 mg/kg, iv out of 4 rabbits tested; summary of the method: as §1
Oryctolagus cuniculus [3] = assay: Number of rabbits convulsed at 2 mg/kg, iv out of 2 rabbits tested; summary of the method: as §1
Oryctolagus cuniculus [4] = assay: Number of rabbits convulsed at 4 mg/kg, iv out of 1 rabbit tested; summary of the method: as §1
Oryctolagus cuniculus [5] = assay: Number of rabbits convulsed at 0.25 mg/kg, iv out of 1 rabbits tested; summary of the method: as §1
Oryctolagus cuniculus [6] = assay: Number of rabbits convulsed at 0.5 mg/kg, iv out of 1 rabbits tested; summary of the method: as §1
Oryctolagus cuniculus [7] = assay: Number of rabbits convulsed at 0.01 mg/kg, iv out of 4 rabbits tested; summary of the method: as §1
Oryctolagus cuniculus [8] = assay: Number of rabbits convulsed at 0.05 mg/kg, iv out of 4 rabbits tested; summary of the method: as §1
Oryctolagus cuniculus [9] = assay: Number of rabbits convulsed at 1 mg/kg, iv out of 1 rabbits tested; summary of the method: as §1
Oryctolagus cuniculus [10] = assay: Number of rabbits convulsed at 0.5 mg/kg, iv out of 4 rabbits tested; summary of the method: as §1
Oryctolagus cuniculus [11] = assay: Number of rabbits convulsed at 0.9 mg/kg, iv out of 3 rabbits tested; summary of the method: as §1
Oryctolagus cuniculus [12] = assay: Number of rabbits convulsed at 20 mg/kg, iv out of 3 rabbits tested; summary of the method: as §1
Oryctolagus cuniculus [13] = assay: Number of rabbits convulsed at 0.1 mg/kg, iv out of 4 rabbits tested; summary of the method: as §1
Oryctolagus cuniculus [14] = assay: Number of rabbits convulsed at 0.005 mg/kg, iv out of 4 rabbits tested; summary of the method: as §1
Oryctolagus cuniculus [15] = assay: Number of rabbits convulsed at 0.1 mg/kg, iv out of 2 rabbits tested; summary of the method: as §1
Oryctolagus cuniculus [16] = assay: Number of rabbits convulsed at 0.5 mg/kg, iv out of 3 rabbits tested; summary of the method: as §1
Oryctolagus cuniculus [17] = assay: Number of rabbits convulsed at 0.9 mg/kg, iv out of 4 rabbits tested; summary of the method: as §1
Oryctolagus cuniculus [18] = assay: Number of rabbits convulsed at 0.1 mg/kg, iv out of 1 rabbits tested; summary of the method: as §1
Oryctolagus cuniculus [19] = assay: Number of rabbits convulsed at 0.9 mg/kg, iv out of 1 rabbits tested; summary of the method: as §1
Oryctolagus cuniculus [20] = assay: Number of rabbits convulsed at 20 mg/kg, iv out of 2 rabbits tested; summary of the method: as §1
Oryctolagus cuniculus [21] = assay: Number of rabbits convulsed at 1 mg/kg, iv out of 3 rabbits tested; summary of the method: as §1
Oryctolagus cuniculus [22] = assay: Number of rabbits convulsed at 10 mg/kg, iv out of 1 rabbit tested; summary of the method: as §1
Oryctolagus cuniculus [23] = assay: Number of rabbits convulsed at 5 mg/kg, iv out of 1 rabbit tested; summary of the method: as §1
Oryctolagus cuniculus [24] = assay: Number of rabbits convulsed at 0.05 mg/kg, iv out of 3 rabbits tested; summary of the method: as §1
Oryctolagus cuniculus [25] = assay: Number of rabbits convulsed at 5 mg/kg, iv out of 1 rabbits tested; summary of the method: as §1
Oryctolagus cuniculus [26] = assay: Number of rabbits convulsed at 10 mg/kg, iv out of 1 rabbits tested; summary of the method: as §1
Oryctolagus cuniculus [27] = assay: Number of rabbits convulsed at 0.25 mg/kg, iv out of 5 rabbits tested; summary of the method: as §1
Oryctolagus cuniculus [28] = assay: Number of rabbits convulsed at 20 mg/kg, iv out of 1 rabbits tested; summary of the method: as §1
Oryctolagus cuniculus [29] = assay: Number of rabbits convulsed at 5 mg/kg, iv out of 4 rabbits tested; summary of the method: as §1
Oryctolagus cuniculus [30] = assay: Number of rabbits convulsed at 0.5 mg/kg, iv out of 7 rabbits tested; summary of the method: as §1
Oryctolagus cuniculus [31] = assay: Number of rabbits convulsed at 0.05 mg/kg, iv out of 2 rabbits tested; summary of the method: as §1
Oryctolagus cuniculus [32] = assay: Number of rabbits convulsed at 15 mg/kg, iv out of 1 rabbit tested; summary of the method: as §1
Oryctolagus cuniculus [33] = assay: Number of rabbits convulsed at 20 mg/kg, iv out of 4 rabbits tested; summary of the method: as §1
Oryctolagus cuniculus [34] = assay: Number of rabbits convulsed at 8 mg/kg, iv out of 2 rabbits tested; summary of the method: as §1
Oryctolagus cuniculus [35] = assay: Number of rabbits convulsed at 8 mg/kg, iv out of 1 rabbit tested; summary of the method: as §1
Oryctolagus cuniculus [36] = assay: Number of rabbits convulsed at 15 mg/kg, iv out of 7 rabbits tested; summary of the method: as §1
Oryctolagus cuniculus [37] = assay: Number of rabbits convulsed at 20 mg/kg, iv out of 6 rabbits tested; summary of the method: as §1
Oryctolagus cuniculus [38] = assay: Number of rabbits convulsed at 10 mg/kg, iv out of 6 rabbits tested; summary of the method: as §1
Oryctolagus cuniculus [39] = assay: Number of rabbits convulsed at 15 mg/kg, iv out of 10 rabbits tested; summary of the method: as §1
Oryctolagus cuniculus [40] = assay: Number of rabbits convulsed at 0.1 mg/kg, iv out of 10 rabbits tested; summary of the method: as §1
Oryctolagus cuniculus [41] = assay: Number of rabbits convulsed at 0.5 mg/kg, iv out of 20 rabbits tested; summary of the method: as §1
Oryctolagus cuniculus [42] = assay: Number of rabbits convulsed at 0.9 mg/kg, iv out of 9 rabbits tested; summary of the method: as §1
Oryctolagus cuniculus [43] = assay: Number of rabbits convulsed at 0.05 mg/kg, iv out of 14 rabbits tested; summary of the method: as §1

In the case of `CCCCCc1cc(O)c2c(c1)OC(C)(C)c1ccc(CO)cc1-2`, the “No. of rabbits convulsed” value (Oryctolagus cuniculus [1]) is reported as 0, the “No. of rabbits convulsed” value (Oryctolagus cuniculus [2]) is reported as 1 and the “No. of rabbits convulsed” value (Oryctolagus cuniculus [3]) is reported as 2. The “No. of rabbits convulsed” value (Oryctolagus cuniculus [4]) was 1.

For `CCCCCc1cc(O)c2c(c1)OC(C)(C)[C@@H]1CC=C(CO)CC21` (some centres not stated), the “No. of rabbits convulsed” value (Oryctolagus cuniculus [5]) was 1, the “No. of rabbits convulsed” value (Oryctolagus cuniculus [6]) was 1 and the “No. of rabbits convulsed” value (Oryctolagus cuniculus [7]) was 2. For the same compound, the “No. of rabbits convulsed” value (Oryctolagus cuniculus [8]) was 4 and the “No. of rabbits convulsed” value (Oryctolagus cuniculus [9]) was 1.

With `CCCCCc1cc(O)c2c(c1)OC(C)(C)[C@@H]1C[C@H](O)C(C)=CC21` (some centres not stated) the “No. of rabbits convulsed” value (Oryctolagus cuniculus [7]) was 2 and the “No. of rabbits convulsed” value (Oryctolagus cuniculus [8]) was 4.

With `CCCCCc1cc(O)c2c(c1)OC(C)(C)[C@@H]1CC=C(C=O)CC21` (some centres not stated) the “No. of rabbits convulsed” value (Oryctolagus cuniculus [10]) was 4, the “No. of rabbits convulsed” value (Oryctolagus cuniculus [7]) was 0 and the “No. of rabbits convulsed” value (Oryctolagus cuniculus [8]) was 4.

`CCCCCc1cc(O)c2c(c1)OC(C)(C)C1=C2CCCC1` was tested, and the “No. of rabbits convulsed” value (Oryctolagus cuniculus [11]) was 0 and the “No. of rabbits convulsed” value (Oryctolagus cuniculus [12]) was 1.

For `CCCCCCC(C)(C)c1cc(O)c2c(c1)OC(C)(C)[C@@H]1CCC(=O)CC21` (some centres not stated), the “No. of rabbits convulsed” value (Oryctolagus cuniculus [13]) was 4, the “No. of rabbits convulsed” value (Oryctolagus cuniculus [14]) was 3 and the “No. of rabbits convulsed” value (Oryctolagus cuniculus [7]) was 4.

`CCCCCc1cc(O)c2c(c1)OC(C)(C)C1=C2CC(C)CC1` (configuration not stated) was tested, and the “No. of rabbits convulsed” value (Oryctolagus cuniculus [15]) was 0, the “No. of rabbits convulsed” value (Oryctolagus cuniculus [16]) was 2 and the “No. of rabbits convulsed” value (Oryctolagus cuniculus [17]) was 4.

In the case of `CCCCCc1cc(O)c2c(c1)OC(C)(C)[C@@H]1C[C@@H](O)C(C)=CC21` (some centres not stated), the “No. of rabbits convulsed” value (Oryctolagus cuniculus [18]) is reported as 0, the “No. of rabbits convulsed” value (Oryctolagus cuniculus [19]) is reported as 0 and the “No. of rabbits convulsed” value (Oryctolagus cuniculus [20]) is reported as 0.

In the case of `CCCCCc1cc(O)c2c(c1)OC(C)(C)[C@@H]1CC=C(C(=O)O)CC21` (some centres not stated), the “No. of rabbits convulsed” value (Oryctolagus cuniculus [21]) is reported as 0, the “No. of rabbits convulsed” value (Oryctolagus cuniculus [22]) is reported as 0 and the “No. of rabbits convulsed” value (Oryctolagus cuniculus [20]) is reported as 2. The “No. of rabbits convulsed” value (Oryctolagus cuniculus [23]) was 0.

`CCCCCC(C)C(C)c1cc(O)c2c(c1)OC(C)(C)[C@@H]1CC=C(C)CC21` (some centres not stated) was tested, and the “No. of rabbits convulsed” value (Oryctolagus cuniculus [7]) was 3 and the “No. of rabbits convulsed” value (Oryctolagus cuniculus [24]) was 3.

In the case of `CCCCCc1cc(O)c2c(c1)OC(C)(C)[C@@H]1CCC(C)CC21` (some centres not stated), the “No. of rabbits convulsed” value (Oryctolagus cuniculus [18]) is reported as 1, the “No. of rabbits convulsed” value (Oryctolagus cuniculus [6]) is reported as 1 and the “No. of rabbits convulsed” value (Oryctolagus cuniculus [21]) is reported as 3. For the same compound, the “No. of rabbits convulsed” value (Oryctolagus cuniculus [25]) was 1 and the “No. of rabbits convulsed” value (Oryctolagus cuniculus [8]) was 2.

With `CCCCC(O)c1cc(O)c2c(c1)OC(C)(C)c1ccc(C)cc1-2` (configuration not stated) the “No. of rabbits convulsed” value (Oryctolagus cuniculus [26]) was 0 and the “No. of rabbits convulsed” value (Oryctolagus cuniculus [25]) was 0.

For `CC1=CC2c3c(O)cc(CCCCCO)cc3OC(C)(C)[C@@H]2CC1` (some centres not stated), the “No. of rabbits convulsed” value (Oryctolagus cuniculus [13]) was 4 and the “No. of rabbits convulsed” value (Oryctolagus cuniculus [8]) was 2.

`CCCCCc1cc(O)c2c(c1)OC(C)(C)[C@@H]1CCC(CO)=CC21` (some centres not stated) was tested, and the “No. of rabbits convulsed” value (Oryctolagus cuniculus [13]) was 4, the “No. of rabbits convulsed” value (Oryctolagus cuniculus [27]) was 5 and the “No. of rabbits convulsed” value (Oryctolagus cuniculus [7]) was 3. For the same compound, the “No. of rabbits convulsed” value (Oryctolagus cuniculus [8]) was 4.

`CCCCCc1cc(O)c2c(c1)OC(C)(C)[C@@H]1CC=C(C)CC21` (single isomer, unassigned; (+)) was tested, and the “No. of rabbits convulsed” value (Oryctolagus cuniculus [28]) was 1 and the “No. of rabbits convulsed” value (Oryctolagus cuniculus [29]) was 2.

In the case of `CCCCCc1cc(O)c2c(c1)OC(C)(C)[C@@H]1CC=C(C)CC21` (single isomer, unassigned; (-)), the “No. of rabbits convulsed” value (Oryctolagus cuniculus [13]) is reported as 4, the “No. of rabbits convulsed” value (Oryctolagus cuniculus [30]) is reported as 7 and the “No. of rabbits convulsed” value (Oryctolagus cuniculus [8]) is reported as 2.

In the case of `CC(=O)Oc1cc(OC(C)CCCc2ccccc2)cc2c1[C@@H]1C[C@H](O)CC[C@H]1[C@H](C)N2` (single isomer, unassigned; (-)) [NANTRADOL], the “No. of rabbits convulsed” value (Oryctolagus cuniculus [31]) is reported as 2 and the “No. of rabbits convulsed” value (Oryctolagus cuniculus [8]) is reported as 3.

`CCCCCc1cc(O)c2c(c1)OC(C)(CCC=C(C)C)C=C2` (configuration not stated) [CANNABICHROMENE] was tested, and the “No. of rabbits convulsed” value (Oryctolagus cuniculus [32]) was 0, the “No. of rabbits convulsed” value (Oryctolagus cuniculus [33]) was 1 and the “No. of rabbits convulsed” value (Oryctolagus cuniculus [34]) was 0.

For `CCCCCc1cc(O)c2c(c1)OC1(C)CCC3C1C2C3(C)C` (configuration not stated) [CANNABICYCLOL], the “No. of rabbits convulsed” value (Oryctolagus cuniculus [20]) was 0 and the “No. of rabbits convulsed” value (Oryctolagus cuniculus [35]) was 0.

For `C=C(C)[C@@H]1CCC(C)=C[C@H]1c1c(O)cc(CCCCC)cc1O` [CANNABIDIOL], the “No. of rabbits convulsed” value (Oryctolagus cuniculus [36]) was 0 and the “No. of rabbits convulsed” value (Oryctolagus cuniculus [37]) was 0.

For `CCCCCc1cc(O)c2c(c1)OC(C)(C)c1ccc(C)cc1-2` [CANNABINOL], the “No. of rabbits convulsed” value (Oryctolagus cuniculus [38]) was 4 and the “No. of rabbits convulsed” value (Oryctolagus cuniculus [39]) was 10.

For `CCCCCc1cc(O)c2c(c1)OC(C)(C)[C@@H]1CCC(C)=C[C@@H]21` [DRONABINOL], the “No. of rabbits convulsed” value (Oryctolagus cuniculus [40]) was 10, the “No. of rabbits convulsed” value (Oryctolagus cuniculus [41]) was 20 and the “No. of rabbits convulsed” value (Oryctolagus cuniculus [42]) was 9. The “No. of rabbits convulsed” value (Oryctolagus cuniculus [26]) was 1, the “No. of rabbits convulsed” value (Oryctolagus cuniculus [7]) was 0 and the “No. of rabbits convulsed” value (Oryctolagus cuniculus [43]) was 14.

`CCCCCc1cc(O)cc(O)c1` [WHILE OLIVETOL] was tested, and the “No. of rabbits convulsed” value (Oryctolagus cuniculus [33]) was 0.
